Measurements: ChEMBL document CHEMBL1145090, “In vitro analysis of stable, receptor-selective neurotensin[8-13] analogues” (J Med Chem, 2003)
Numbered stars: 1 amine (or outer) side, 2 acyl side, 3 side chain; on linkers, the order of the positions; unused ones are H or OH. Square brackets hold non-standard residues; d marks the D form. Peptide text beside a SMILES is read from it. X7 = CCNC(=N)NCCC[C@H](N)C(=O)/N=C(/N)NCCC[C@H](N[*:1])C(=O)[*:2]; X9 = NC1=NCCN1CCC[C@H](N[*:1])C(=O)[*:2]; Tle = CC(C)(C)[C@H](N)C(=O)O; hLys = NCCCCC[C@H](N)C(=O)O

Key:
[1] = Plasma half life in rat serum; assay type: ADME, organism-based
[2] = biological target: Neurotensin receptor type 1 (Homo sapiens, UniProt P30989); experiment: Evaluated for binding affinity by inhibiting binding of [125I]-Tyr(3)-NT to human Neurotensin receptor 1
Neurotensin receptor type 1, sequence (P30989 whole entry): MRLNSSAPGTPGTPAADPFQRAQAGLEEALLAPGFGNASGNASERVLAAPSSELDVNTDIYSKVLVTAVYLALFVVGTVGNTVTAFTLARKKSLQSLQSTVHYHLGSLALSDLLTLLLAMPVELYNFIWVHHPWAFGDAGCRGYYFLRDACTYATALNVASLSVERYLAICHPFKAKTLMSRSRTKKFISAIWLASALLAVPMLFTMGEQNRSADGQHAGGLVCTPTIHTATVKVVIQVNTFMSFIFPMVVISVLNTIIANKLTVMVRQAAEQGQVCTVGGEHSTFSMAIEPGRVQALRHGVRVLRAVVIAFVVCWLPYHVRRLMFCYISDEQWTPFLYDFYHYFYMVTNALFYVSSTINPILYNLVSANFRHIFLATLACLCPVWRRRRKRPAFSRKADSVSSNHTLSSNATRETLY

Sortilin = biological target: T1, Sortilin (Homo sapiens, UniProt Q99523); experiment: Evaluated for binding affinity by inhibiting binding of [125I]Tyr(3)-NT to human Neurotensin receptor 3
T1 sequence (Q99523 whole entry): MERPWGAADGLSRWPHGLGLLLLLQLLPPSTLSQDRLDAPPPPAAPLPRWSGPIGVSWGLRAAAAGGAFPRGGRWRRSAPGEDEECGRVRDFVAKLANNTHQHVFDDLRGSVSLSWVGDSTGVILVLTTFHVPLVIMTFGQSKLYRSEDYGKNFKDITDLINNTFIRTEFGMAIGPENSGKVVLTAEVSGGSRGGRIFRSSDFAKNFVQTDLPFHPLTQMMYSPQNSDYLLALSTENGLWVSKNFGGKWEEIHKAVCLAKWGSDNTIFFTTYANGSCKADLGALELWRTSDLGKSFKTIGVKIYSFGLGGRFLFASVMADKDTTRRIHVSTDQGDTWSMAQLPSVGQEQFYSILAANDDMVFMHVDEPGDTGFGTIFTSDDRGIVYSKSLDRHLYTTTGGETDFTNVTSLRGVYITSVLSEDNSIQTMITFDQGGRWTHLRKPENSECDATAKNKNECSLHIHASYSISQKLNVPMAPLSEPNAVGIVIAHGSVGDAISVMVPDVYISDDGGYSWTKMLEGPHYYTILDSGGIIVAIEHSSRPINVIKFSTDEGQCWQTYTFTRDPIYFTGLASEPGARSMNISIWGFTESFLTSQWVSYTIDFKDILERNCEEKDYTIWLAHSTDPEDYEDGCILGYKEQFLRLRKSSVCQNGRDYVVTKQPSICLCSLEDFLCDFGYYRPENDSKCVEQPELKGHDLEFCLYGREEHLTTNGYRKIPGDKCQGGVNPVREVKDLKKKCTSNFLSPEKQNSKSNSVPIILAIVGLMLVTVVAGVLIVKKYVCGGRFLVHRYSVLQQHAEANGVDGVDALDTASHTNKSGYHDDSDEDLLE
Method in brief: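 Whole cells (2 × 10^5) transiently expressing human NTR-3, ~60 h post-transfection. Equilibrated 10 min in Earle's Tris-HEPES pH 7.5 with 0.1% glucose and 0.1% BSA, then incubated 30 min at 37 °C with 0.4 nM 125I-Tyr(3)-NT, 0.8 mM 1,10-phenanthroline and increasing peptide. Washed, lysed in 0.1 N NaOH, gamma-counted. Nonspecific binding with 1 µM NT. IC50 taken.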

[3] = biological target: Neurotensin receptor type 2 (Homo sapiens, UniProt O95665); experiment: Evaluated for binding affinity by inhibiting binding of [125I]Tyr(3)-NT to human Neurotensin receptor 2
Neurotensin receptor type 2, sequence (O95665 whole entry): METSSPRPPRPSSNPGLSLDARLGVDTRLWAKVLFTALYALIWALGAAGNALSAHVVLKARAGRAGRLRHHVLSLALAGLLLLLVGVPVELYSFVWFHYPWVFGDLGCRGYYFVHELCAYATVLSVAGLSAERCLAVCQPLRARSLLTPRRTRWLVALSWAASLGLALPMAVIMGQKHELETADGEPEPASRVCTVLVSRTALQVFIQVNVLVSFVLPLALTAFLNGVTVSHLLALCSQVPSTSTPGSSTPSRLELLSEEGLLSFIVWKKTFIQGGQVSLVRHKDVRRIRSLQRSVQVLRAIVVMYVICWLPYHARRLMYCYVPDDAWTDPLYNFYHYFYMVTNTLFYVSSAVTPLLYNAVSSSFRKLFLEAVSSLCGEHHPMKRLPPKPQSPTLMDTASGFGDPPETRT

| Structure (SMILES) | half-life [1] | IC50 [2] | IC50 (Sortilin) | IC50 [3] |
| --- | --- | --- | --- | --- |
| CC[C@H](C)[C@H](NC(=O)[C@H](Cc1ccc(O)cc1)NC(=O)[C@@H]1CCCN1C(=O)[C@@H](N)CCC/N=C(/N)NC(=O)[C@@H](N)CCCN=C(N)N)C(=O)N[C@@H](CC(C)C)C(=O)O | 2.9 h | 0.4 nM | 1740 nM | 0.9 nM |
| CC[C@H](C)[C@H](NC(=O)[C@H](Cc1ccc(O)cc1)NC(=O)[C@@H]1CCCN1C(=O)[C@@H](N)CCC/N=C(/N)NC(=O)[C@@H](N)CCCCN(C)C)C(=O)N[C@@H](CC(C)C)C(=O)O | 2.12 h | 0.4 nM | 1620 nM | 2.8 nM |
| CCNC(=N)NCCC[C@H](N)C(=O)N[C@@H](CCCNC(=N)N)C(=O)N1CCC[C@H]1C(=O)N[C@@H](Cc1ccc(O)cc1)C(=O)N[C@H](C(=O)N[C@@H](CC(C)C)C(=O)O)[C@@H](C)CC | 0.525 h | – | – | – |
| CC[C@H](C)[C@H](NC(=O)[C@H](Cc1ccc(O)cc1)NC(=O)[C@@H]1CCCN1C(=O)[C@@H](N)CCC/N=C(/N)NC(=O)[C@@H](N)CCCCCN)C(=O)N[C@@H](CC(C)C)C(=O)O | 2.55 h | 0.38 nM | 1200 nM | 0.7 nM |
| CC[C@H](C)[C@H](NC(=O)[C@H](Cc1ccc(O)cc1)NC(=O)[C@@H]1CCCN1C(=O)[C@@H](N)CCCN=C(N)NC(=O)[C@@H](N)CCCN)C(=O)N[C@@H](CC(C)C)C(=O)O | 2.23 h | 0.59 nM | 1400 nM | 3 nM |
| CC[C@H](C)[C@H](NC(=O)[C@H](Cc1ccc(O)cc1)NC(=O)[C@@H]1CCCN1C(=O)[C@H](CCCNC(=N)N)NC(=O)[C@@H](N)CCCNC(=N)N)C(=O)N[C@@H](CC(C)C)C(=O)O | 0.0983 h | – | – | – |
| CC[C@H](C)[C@H](NC(=O)[C@H](Cc1ccc(O)cc1)NC(=O)[C@@H]1CCCN1C(=O)[C@H](CCCNC(=N)N)NC(=O)[C@@H](N)CCCN=C(N)NC)C(=O)N[C@@H](CC(C)C)C(=O)O | 0.237 h | – | – | – |
| CC(C)C[C@H](NC(=O)[C@@H](NC(=O)[C@H](Cc1c[nH]c2ccccc12)NC(=O)[C@@H]1CCCN1C(=O)[C@@H](N)CCCN=C(N)NC(=O)[C@@H](N)CCCCCN)C(C)(C)C)C(=O)O (H-R(hLys)PW[Tle]L-OH) | > 24 h | 133 nM | 53700 nM | 500 nM |
| CC(C)C[C@H](NC(=O)[C@@H](NC(=O)[C@H](Cc1ccc(O)cc1)NC(=O)[C@@H]1CCCN1C(=O)[C@@H](N)CCCN=C(N)NC(=O)[C@@H](N)CCCCCN)C(C)(C)C)C(=O)O (H-R(hLys)PY[Tle]L-OH) | – | – | 4000 nM | 11.1 nM |
| CC[C@H](C)[C@H](NC(=O)[C@H](Cc1ccc(O)cc1)NC(=O)[C@@H]1CCCN1C(=O)[C@H](CCCNC(=N)N)NC(=O)[C@@H](N)CCCN1CCN=C1N)C(=O)N[C@@H](CC(C)C)C(=O)O (H-[X9]RPYIL-OH) | 0.275 h | – | – | – |
| CC(C)C[C@H](NC(=O)[C@@H](NC(=O)[C@H](Cc1ccc(O)cc1)NC(=O)[C@@H]1CCCN1C(=O)[C@H](CCCNC(=N)N)NC(=O)[C@@H](N)CCCCCN)C(C)(C)C)C(=O)O (H-[hLys]RPY[Tle]L-OH) | > 24 h | 5.71 nM | – | – |

Other lines, results leading:

| half-life [1] | IC50 [2] | IC50 (Sortilin) | IC50 [3] | Structure (SMILES) |
| --- | --- | --- | --- | --- |
| 1.72 h | 0.51 nM | 550 nM | 3.1 nM | CC[C@H](C)[C@H](NC(=O)[C@H](Cc1ccc(O)cc1)NC(=O)[C@@H]1CCCN1C(=O)[C@@H](N)CCCNC(=N)NC(=O)[C@@H](N)CCCCC[N+](C)(C)C)C(=O)N[C@@H](CC(C)C)C(=O)O |
| – | – | 640 nM | 3.5 nM | CC[C@H](C)[C@H](NC(=O)[C@H](Cc1ccc(O)cc1)NC(=O)[C@@H]1CCCN1C(=O)[C@@H](N)CCCN=C(N)NC(=O)[C@@H](N)CCCNC)C(=O)N[C@@H](CC(C)C)C(=O)O |
| – | – | 480 nM | 5.1 nM | CC[C@H](C)[C@H](NC(=O)[C@H](Cc1ccc(O)cc1)NC(=O)[C@@H]1CCCN1C(=O)[C@@H](N)CCC/N=C(/N)NC(=O)[C@@H](N)CCCN(C)C)C(=O)N[C@@H](CC(C)C)C(=O)O |
| 3.52 h | 0.52 nM | 400 nM | 6.9 nM | CC[C@H](C)[C@H](NC(=O)[C@H](Cc1ccc(O)cc1)NC(=O)[C@@H]1CCCN1C(=O)[C@@H](N)CCC/N=C(/N)NC(=O)[C@@H](N)CCCCCNC)C(=O)N[C@@H](CC(C)C)C(=O)O |
| 2.1 h | 0.28 nM | 700 nM | 3.5 nM | CC[C@H](C)[C@H](NC(=O)[C@H](Cc1ccc(O)cc1)NC(=O)[C@@H]1CCCN1C(=O)[C@@H](N)CCC/N=C(/N)NC(=O)[C@@H](N)CCCCCN(C)C)C(=O)N[C@@H](CC(C)C)C(=O)O |
| 2.13 h | 0.34 nM | 1150 nM | 1.8 nM | CC[C@H](C)[C@H](NC(=O)[C@H](Cc1ccc(O)cc1)NC(=O)[C@@H]1CCCN1C(=O)[C@@H](N)CCC/N=C(/N)NC(=O)[C@@H](N)CCCCNC)C(=O)N[C@@H](CC(C)C)C(=O)O |
| – | – | 590 nM | 0.23 nM | CC[C@H](C)[C@H](NC(=O)[C@H](Cc1ccc(O)cc1)NC(=O)[C@@H]1CCCN1C(=O)[C@@H](N)CCC/N=C(/N)NC(=O)[C@@H](N)CCCN1CCN=C1N)C(=O)N[C@@H](CC(C)C)C(=O)O |
| 2.27 h | 0.3 nM | 512 nM | 2.1 nM | CC[C@H](C)[C@H](NC(=O)[C@H](Cc1ccc(O)cc1)NC(=O)[C@@H]1CCCN1C(=O)[C@@H](N)CCCN=C(N)NC(=O)[C@@H](N)CCCCN)C(=O)N[C@@H](CC(C)C)C(=O)O |
| – | – | 720 nM | 0.67 nM | CC[C@H](C)[C@H](NC(=O)[C@H](Cc1ccc(O)cc1)NC(=O)[C@@H]1CCCN1C(=O)[C@@H](N)CCCN=C(N)NC(=O)[C@@H](N)CCCN=C(N)NC)C(=O)N[C@@H](CC(C)C)C(=O)O |
| – | – | 480 nM | 0.3 nM | CCNC(=N)NCCC[C@H](N)C(=O)/N=C(/N)NCCC[C@H](N)C(=O)N1CCC[C@H]1C(=O)N[C@@H](Cc1ccc(O)cc1)C(=O)N[C@H](C(=O)N[C@@H](CC(C)C)C(=O)O)[C@@H](C)CC (H-[X7]PYIL-OH) |
